# Data: ChEMBL document CHEMBL3779892, “Increasing the binding affinity of VEGFR-2 inhibitors by extending their hydrophobic interaction with the active site: Design, synthesis and biological evaluation of 1-substituted-4-(4-methoxybenzyl)phthalazine derivatives” (Eur J Med Chem, 2016)
# Tests used:
# [1] = Growth inhibition of human BT549 cells at 10 uM after 48 hrs by sulforhodamine B assay; format: functional; conditions: BT-549, 48 h, read-out: GI
# Summary of the method: (§1)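 Run at NCI on the 60-line panel. Cells grown in RPMI 1640 with 5% FBS and 2 mM L-glutamine, plated at 5000–40,000 cells/well by doubling time, and held 24 h at 37 °C before dosing. Drug (DMSO stock) given at a single final 10 µM in triplicate wells for 48 h. Adherent cells fixed with cold TCA (10% final), suspension cells with 16% TCA. SRB stain read at 515 nm. Percent growth from Tz, C and Ti.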
# T47D = assay: Growth inhibition of human T47D cells at 10 uM after 48 hrs by sulforhodamine B assay; format: functional; conditions: read-out: GI
# Summary of the method: (§2)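 NCI-60 panel, adherent cells grown in RPMI 1640 with 5% FBS and 2 mM L-glutamine, plated at 5000–40,000 cells/well and preincubated 24 h at 37 °C, 5% CO2. 10 µM final compound from DMSO stock, triplicate wells, 48 h. Fixed with cold TCA (10% final, 60 min, 4 °C) and stained with 0.4% SRB. Absorbance read at 515 nm; growth calculated against time-zero and control wells.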
# serum albumin = serum albumin (Bos taurus, UniProt P02769); assay: Binding affinity to bovine serum albumin at pH 7.4 at 25 degC by equilibrium dialysis method; format: ADME; conditions: cattle, read-out: PB (converted)
# [2] = Growth inhibition of human MOLT4 cells at 10 uM after 48 hrs by sulforhodamine B assay; format: functional; conditions: MOLT-4, 48 h, read-out: GI; summary of the method: as §1
# [3] = Growth inhibition of human RPMI8226 cells at 10 uM after 48 hrs by sulforhodamine B assay; format: functional; conditions: RPMI-8226, 48 h, read-out: GI; summary of the method: as §1
# [4] = Growth inhibition of human HOP62 cells at 10 uM after 48 hrs by sulforhodamine B assay; format: functional; conditions: HOP-62, 48 h, read-out: GI; summary of the method: as §1
# NCI-H322M = assay: Growth inhibition of human NCI-H322M cells at 10 uM after 48 hrs by sulforhodamine B assay; format: functional; conditions: read-out: GI; summary of the method: as §1
# [5] = Growth inhibition of human COLO205 cells at 10 uM after 48 hrs by sulforhodamine B assay; format: functional; conditions: COLO 205, 48 h, read-out: GI; summary of the method: as §1
# [6] = Growth inhibition of human HCC2998 cells at 10 uM after 48 hrs by sulforhodamine B assay; format: functional; conditions: HCC 2998, 48 h, read-out: GI; summary of the method: as §1
# [7] = Growth inhibition of human HCT116 cells at 10 uM after 48 hrs by sulforhodamine B assay; format: functional; conditions: HCT-116, 48 h, read-out: GI; summary of the method: as §1
# [8] = Growth inhibition of human HCT15 cells at 10 uM after 48 hrs by sulforhodamine B assay; format: functional; conditions: HCT-15, 48 h, read-out: GI; summary of the method: as §1
# [9] = Growth inhibition of human SF539 cells at 10 uM after 48 hrs by sulforhodamine B assay; format: functional; conditions: SF-539, 48 h, read-out: GI; summary of the method: as §1
# U-251 = assay: Growth inhibition of human U251 cells at 10 uM after 48 hrs by sulforhodamine B assay; format: functional; conditions: U-251, 48 h, read-out: GI; summary of the method: as §2
# [10] = Growth inhibition of human LOXIMVI cells at 10 uM after 48 hrs by sulforhodamine B assay; format: functional; conditions: LOX IMVI, read-out: GI; summary of the method: as §1
# Malme-3M = assay: Growth inhibition of human MALME-3M cells at 10 uM after 48 hrs by sulforhodamine B assay; format: functional; conditions: read-out: GI; summary of the method: as §1
# [11] = Growth inhibition of human UACC257 cells at 10 uM after 48 hrs by sulforhodamine B assay; format: functional; conditions: UACC-257, 48 h, read-out: GI; summary of the method: as §2
# [12] = Growth inhibition of human IGROV1 cells at 10 uM after 48 hrs by sulforhodamine B assay; format: functional; conditions: IGROV-1, 48 h, read-out: GI; summary of the method: as §1
# [13] = Growth inhibition of human OVCAR4 cells at 10 uM after 48 hrs by sulforhodamine B assay; format: functional; conditions: OVCAR-4, 48 h, read-out: GI; summary of the method: as §1
# [14] = Growth inhibition of human SKOV3 cells at 10 uM after 48 hrs by sulforhodamine B assay; format: functional; conditions: SK-OV-3, 48 h, read-out: GI; summary of the method: as §1
# 786-0 = assay: Growth inhibition of human 786-0 cells at 10 uM after 48 hrs by sulforhodamine B assay; format: functional; conditions: 786-0, 48 h, read-out: GI; summary of the method: as §1
# [15] = Growth inhibition of human Caki1 cells at 10 uM after 48 hrs by sulforhodamine B assay; format: functional; conditions: CAKI-1, 48 h, read-out: GI; summary of the method: as §1
# [16] = Growth inhibition of human RXF393 cells at 10 uM after 48 hrs by sulforhodamine B assay; format: functional; conditions: RXF 393, 48 h, read-out: GI; summary of the method: as §1
# SN12C = assay: Growth inhibition of human SN12C cells at 10 uM after 48 hrs by sulforhodamine B assay; format: functional; conditions: read-out: GI; summary of the method: as §1
# [17] = Growth inhibition of human TK10 cells at 10 uM after 48 hrs by sulforhodamine B assay; format: functional; conditions: TK-10, 48 h, read-out: GI; summary of the method: as §2
# MCF7 = assay: Growth inhibition of human MCF7 cells at 10 uM after 48 hrs by sulforhodamine B assay; format: functional; conditions: MCF7, 48 h, read-out: GI; summary of the method: as §1
# Sequence of serum albumin (P02769 whole entry): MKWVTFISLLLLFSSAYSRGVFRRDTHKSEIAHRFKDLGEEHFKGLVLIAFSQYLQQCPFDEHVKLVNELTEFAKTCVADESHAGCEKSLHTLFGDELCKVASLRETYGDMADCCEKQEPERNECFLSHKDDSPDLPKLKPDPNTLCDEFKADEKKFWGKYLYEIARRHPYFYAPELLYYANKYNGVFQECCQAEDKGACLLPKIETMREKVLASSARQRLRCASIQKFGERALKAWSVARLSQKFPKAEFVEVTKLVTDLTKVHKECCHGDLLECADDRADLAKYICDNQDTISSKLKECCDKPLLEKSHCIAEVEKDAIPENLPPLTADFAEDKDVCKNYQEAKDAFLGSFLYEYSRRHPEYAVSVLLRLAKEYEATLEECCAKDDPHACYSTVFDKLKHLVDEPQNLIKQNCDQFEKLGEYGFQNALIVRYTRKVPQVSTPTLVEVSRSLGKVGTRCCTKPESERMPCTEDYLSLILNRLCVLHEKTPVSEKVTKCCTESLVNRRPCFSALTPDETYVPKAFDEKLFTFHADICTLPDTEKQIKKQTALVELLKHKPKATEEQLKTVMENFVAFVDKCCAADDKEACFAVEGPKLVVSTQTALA
compound,measurement,setting,value
COc1ccc(Cc2nnc(Nc3ccc(NC(=O)Nc4ccc(OC)cc4)cc3)c3ccccc23)cc1,inhibition of growth at 10 µM,[1],31%
same,inhibition of growth at 10 µM,T47D,42%
same,fraction unbound,serum albumin,0.921
same,inhibition of growth at 10 µM,[2],47%
same,inhibition of growth at 10 µM,[3],91%
same,inhibition of growth at 10 µM,[4],33%
same,inhibition of growth at 10 µM,NCI-H322M,< 30%
same,inhibition of growth at 10 µM,[5],< 30%
same,inhibition of growth at 10 µM,[6],< 30%
same,inhibition of growth at 10 µM,[7],34%
same,inhibition of growth at 10 µM,[8],39%
same,inhibition of growth at 10 µM,[9],49%
same,inhibition of growth at 10 µM,U-251,49%
same,inhibition of growth at 10 µM,[10],< 30%
same,inhibition of growth at 10 µM,Malme-3M,31%
same,inhibition of growth at 10 µM,[11],< 30%
same,inhibition of growth at 10 µM,[12],< 30%
same,inhibition of growth at 10 µM,[13],< 30%
same,inhibition of growth at 10 µM,[14],< 30%
same,inhibition of growth at 10 µM,786-0,63%
same,inhibition of growth at 10 µM,[15],< 30%
same,inhibition of growth at 10 µM,[16],100%
same,inhibition of growth at 10 µM,SN12C,< 30%
same,inhibition of growth at 10 µM,[17],< 30%
same,inhibition of growth at 10 µM,MCF7,30%
